Measured values reported in ChEMBL document CHEMBL1136943, “Nocathiacin analogs: Synthesis and antibacterial activity of novel water-soluble amides” (Bioorg Med Chem Lett, 2009).
Converted amounts (≈) assume the structure as drawn.

Legend:
[1] = biological target: T1, Type-2 angiotensin II receptor (Homo sapiens, UniProt P50052); assay: Inhibition of AT2 receptor
T1 sequence (P50052 whole entry): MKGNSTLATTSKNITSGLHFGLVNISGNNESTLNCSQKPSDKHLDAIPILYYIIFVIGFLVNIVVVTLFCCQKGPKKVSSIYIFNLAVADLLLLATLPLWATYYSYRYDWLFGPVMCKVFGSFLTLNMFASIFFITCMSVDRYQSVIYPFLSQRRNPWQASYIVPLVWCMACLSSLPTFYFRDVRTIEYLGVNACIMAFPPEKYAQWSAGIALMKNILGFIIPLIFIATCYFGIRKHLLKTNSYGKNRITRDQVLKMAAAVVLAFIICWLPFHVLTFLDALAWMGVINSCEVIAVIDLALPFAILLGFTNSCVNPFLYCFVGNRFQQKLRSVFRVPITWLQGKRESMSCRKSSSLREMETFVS
Summary of the method: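 AT2 IC50 derived from four dose levels per compound, following a published protocol.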

Enterococcus faecalis [2] = assay: Antibacterial activity against Enterococcus faecalis C21560 in liquid culture by turbidity method; assay type: functional
Summary of the method: (§1)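 MIC is the lowest concentration giving 100% inhibition of bacterial growth in liquid culture, read by turbidity.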

Streptococcus pneumoniae = assay: Antibacterial activity against Streptococcus pneumoniae CL2883 in liquid culture by turbidity method; assay type: functional; summary of the method: as §1
Staphylococcus aureus [3] = assay: Antibacterial activity against Staphylococcus aureus infected in mouse model assessed as reduction of >= 2 log 10 cfu kidney burden; assay type: functional
Summary of the method: (§2)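 Systemic S. aureus infection mouse model (SATOA). Compounds were given iv; […]. Kidney bacterial burden (cfu) was compared with untreated control. ED99 is the dose giving a reduction of at least 2 log10 cfu in kidney burden.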

Staphylococcus aureus [4] = assay: Antibacterial activity against Staphylococcus aureus MB2865 in liquid culture by turbidity method; assay type: functional; summary of the method: as §1
Staphylococcus aureus [5] = assay: Antibacterial activity against Staphylococcus aureus infected iv bid dosed mouse model assessed as reduction of colony forming unit in kidney; assay type: functional; summary of the method: as §2
Enterococcus faecalis [6] = assay: Antibacterial activity against Enterococcus faecalis; assay type: functional; summary of the method: as §1

Row | IC50 [1] | MIC (Enterococcus faecalis [2]) | MIC (Streptococcus pneumoniae) | MIC (Staphylococcus aureus [4]) | SMILES | ED99 (Staphylococcus aureus [3]) | ED99 (Staphylococcus aureus [5]) | MIC (Enterococcus faecalis [6])
1 | 250 nM | 0.06 µg/mL (≈ 0.039 µM) | 0.00048 µg/mL (≈ 0.000312 µM) | 0.0038 µg/mL (≈ 0.00247 µM) | CO/C(C)=C1/NC(=O)[C@H]([C@@H](C)O)NC(=O)c2csc(n2)-c2cc(O)c(-c3nc(C(=O)NCCNC(=O)CN4CCOCC4)cs3)nc2-c2csc(n2)[C@@H]2COC(=O)c3c4c5c(cccc5n3O)COC(=O)[C@@H](O[C@H]3C[C@](C)(O)[C@H](N(C)C)[C@H](C)O3)[C@@H](OC4)[C@H](NC(=O)c3csc1n3)c1nc(cs1)C(=O)N2 | 0.05 mg/kg |  | 
2 | 190 nM | 0.06 µg/mL (≈ 0.0417 µM) | 0.00046 µg/mL (≈ 0.00032 µM) | 0.015 µg/mL (≈ 0.0104 µM) | CO/C(C)=C1/NC(=O)[C@H]([C@@H](C)O)NC(=O)c2csc(n2)-c2cc(O)c(-c3nc(C(=O)NCCN(C)C)cs3)nc2-c2csc(n2)[C@@H]2COC(=O)c3c4c5c(cccc5n3O)COC(=O)[C@@H](O[C@H]3C[C@](C)(O)[C@H](N(C)C)[C@H](C)O3)[C@@H](OC4)[C@H](NC(=O)c3csc1n3)c1nc(cs1)C(=O)N2 | 0.17 mg/kg |  | 

Continued, compound first:

Row | SMILES | IC50 [1] | MIC (Enterococcus faecalis [2]) | MIC (Streptococcus pneumoniae) | MIC (Staphylococcus aureus [4]) | ED99 (Staphylococcus aureus [3]) | ED99 (Staphylococcus aureus [5]) | MIC (Enterococcus faecalis [6])
3 | CC(=O)NC[C@H]1CN(c2ccc(N3CCOCC3)c(F)c2)C(=O)O1 [LINEZOLID] |  |  |  |  |  | 12 mg/kg | 
4 | C=C(NC(=O)c1csc(-c2nc3c(cc2O)-c2nc(cs2)C(=O)N[C@@H]([C@@H](C)O)C(=O)N/C(=C(\C)OC)c2nc(cs2)C(=O)N[C@@H]2c4nc(cs4)C(=O)N[C@@H](COC(=O)c4c5c6c(cccc6n4O)COC(=O)[C@@H](O[C@H]4C[C@](C)(O)[C@H](N(C)C)[C@H](C)O4)[C@H]2OC5)c2nc-3cs2)n1)C(N)=O [MJ347-81F4 A] |  | 0.03 µg/mL (≈ 0.0209 µM) | 0.002 µg/mL (≈ 0.00139 µM) | 0.007 µg/mL (≈ 0.00487 µM) |  |  | 0.015 µg/mL (≈ 0.0104 µM)
5 | CO/C(C)=C1/NC(=O)[C@H]([C@@H](C)O)NC(=O)c2csc(n2)-c2cc(O)c(-c3nc(C(=O)O)cs3)nc2-c2csc(n2)[C@@H]2COC(=O)c3c4c5c(cccc5n3O)COC(=O)[C@@H](O[C@H]3C[C@](C)(O)[C@H](N(C)C)[C@H](C)O3)[C@@H](OC4)[C@H](NC(=O)c3csc1n3)c1nc(cs1)C(=O)N2 [NOCATHIACIN ACID] | 1120 nM | > 8 µg/mL | 2 µg/mL (≈ 1.46 µM) | 8 µg/mL (≈ 5.84 µM) |  |  | 
